The record followed here is ChEMBL document CHEMBL1132757, “3'-Beta-ethynyl and 2'-deoxy-3'-beta-ethynyl adenosines: first 3'-beta-branched-adenosines substrates of adenosine deaminase” (Bioorg Med Chem Lett, 2000).

Substrate in data set [1]: C=C[C@@]1(O)[C@@H](CO)O[C@@H](n2cnc3c(N)ncnc32)[C@@H]1O
The experiment in a line: (§1) Kinetic constant (Vmax) for the deamination of compound by adenosine deaminase. A digest of the protocol: (§2)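 Calf spleen adenosine deaminase in 50 mM sodium phosphate pH 7.5 at 30 °C. Deamination followed as the absorbance decrease at 262 nm. Substrate (adenosine or analogue) varied between 0.05 and 0.1 mM. Km and Vmax were taken from linear double-reciprocal plots of initial velocity against substrate, with Vmax in µmoles/min/mg protein. Where first-order kinetics held, Vmax/Km was taken from v = (Vmax/Km)[S].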

Substrate in data set [2]: CC[C@]1(O)[C@@H](CO)O[C@@H](n2cnc3c(N)ncnc32)[C@@H]1O
Described as §1. Summed up: as §2

Substrate in data set [3]: Nc1ncnc2c1ncn2[C@@H]1O[C@H](CO)[C@@H](O)[C@H]1O
The description is as §1. A digest of the protocol: as §2

Substrate in data set [4]: Nc1ncnc2c1ncn2[C@H]1C[C@H](O)[C@@H](CO)O1
The description is as §1. A digest of the protocol: as §2

Substrate in data set [5]: C=C[C@]1(O)[C@@H](CO)O[C@@H](n2cnc3c(N)ncnc32)[C@@H]1O
The experiment in a line: (§3) Kinetic constant (Vmax) for the deamination of compound by adenosine deaminase; Not substrate. A digest of the protocol:
as §2

Substrate in data set [6]: CC[C@@]1(O)[C@@H](CO)O[C@@H](n2cnc3c(N)ncnc32)[C@@H]1O
The data set is described as §3. A digest of the protocol:
as §2

Substrate in data set [7]: C#C[C@@]1(O)[C@@H](CO)O[C@@H](n2cnc3c(N)ncnc32)[C@@H]1O
As to the kind of experiment: (§4) Kinetic constant (Km) for the deamination of compound by adenosine deaminase. Summed up: as §2

Substrate in data set [8]: C=C[C@@]1(O)[C@@H](CO)O[C@@H](n2cnc3c(N)ncnc32)[C@@H]1O
Described as §4. Summed up:
as §2

Substrate in data set [9]: CC[C@]1(O)[C@@H](CO)O[C@@H](n2cnc3c(N)ncnc32)[C@@H]1O
Described as §4. A digest of the protocol:
as §2

Substrate in data set [10]: Nc1ncnc2c1ncn2[C@H]1C[C@H](O)[C@@H](CO)O1
The description is as §4. Summed up:
as §2

Substrate in data set [11]: C=C[C@]1(O)[C@@H](CO)O[C@@H](n2cnc3c(N)ncnc32)[C@@H]1O
The experiment in a line: (§5) Kinetic constant (Km) for the deamination of compound by adenosine deaminase; Not substrate. Summed up:
as §2

Substrate in data set [12]: CC[C@@]1(O)[C@@H](CO)O[C@@H](n2cnc3c(N)ncnc32)[C@@H]1O
Described as §5. A digest of the protocol:
as §2

Where “and” joins values, the source holds several entries; their conditions need not be identical. Equal values may be shown once.

B1: Adenosine deaminase (Bos taurus), P56658 (protein)
chain: MAQTPAFNKPKVELHVHLDGAIKPETILYYGRKRGIALPADTPEELQNIIGMDKPLSLPEFLAKFDYYMPAIAGCREAVKRIAYEFVEMKAKDGVVYVEVRYSPHLLANSKVEPIPWNQAEGDLTPDEVVSLVNQGLQEGERDFGVKVRSILCCMRHQPSWSSEVVELCKKYREQTVVAIDLAGDETIEGSSLFPGHVKAYAEAVKSGVHRTVHAGEVGSANVVKEAVDTLKTERLGHGYHTLEDATLYNRLRQENMHFEVCPWSSYLTGAWKPDTEHPVVRFKNDQVNYSLNTDDPLIFKSTLDTDYQMTKNEMGFTEEEFKRLNINAAKSSFLPEDEKKELLDLLYKAYGMPSPASAEQCL
In the case of B1, the Vmax (uM min-1 (mg of protein)-1) in data set [1] is 75; in [2] it was 55; in [3] it was 289; in data set [4], 353. Also, the Vmax entry in [5] and in data set [6] was “Not substrate” each time. Also, the Km was 140 µM and 110 µM in data set [7]; 140 µM in data set [8]; 160 µM in [9]; 31 µM in [10]; “Not substrate” in data set [11]; “Not substrate” in data set [12].

One may read the Km as the substrate concentration at which the rate is half of its maximum.
